Tests used:
Format in all cases: ADME
[1] = Drug metabolism in Sprague-Dawley rat liver microsomes assessed as CYP450-mediated N-(2-aminoethyl)-2-(aminomethyl)-2-[(3,5-dibromo-4-hydroxy-phenyl)methyl]-3-(3,5-dibromophenyl)propanamide formation incubated up to 3 hrs in presence of NADPH regenerating system by RP-HPLC-MS analysis
Outline: (§1)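 Substrate at 1 µL of 100 µM aqueous stock in 100 mM potassium phosphate, pH 7.4, with NADPH regenerating system. Pooled male Sprague–Dawley rat liver microsomes (20 mg/mL stock) added, then incubated at 37 °C. Sampled at 0–180 min and quenched with cold methanol containing propranolol internal standard. Analysed by RP-HPLC–HRMS in positive ESI mode. Metabolites confirmed by HCD MS2. Triplicate incubations.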

[2] = Drug metabolism in Sprague-Dawley rat liver microsomes assessed as CYP450-mediated 2-[[2-(aminomethyl)-3-(3,5-dibromophenyl)-2-[(3,5-dibromophenyl)methyl]propanoyl]amino]acetic acid formation incubated up to 3 hrs in presence of NADPH regenerating system by RP-HPLC-MS analysis; outline: as §1
[3] = Drug metabolism in Sprague-Dawley rat liver microsomes assessed as CYP450-mediated deaminated form of N-(2-aminoethyl)-2-(aminomethyl)-3-(4-fluoro-1-naphthyl)-2-[(4-fluoro-1-naphthyl)methyl]propanamide metabolite formation incubated up to 3 hrs in presence of NADPH regenerating system by RP-HPLC-MS analysis; outline: as §1
[4] = Drug metabolism in Sprague-Dawley rat liver microsomes assessed as CYP450-mediated N-(2-aminoethyl)-2-(aminomethyl)-2-[(4-fluoro-5,6-dihydroxy-5,6-dihydronaphthalen-1-yl)methyl]-3-(4-fluoro-1-naphthyl)propanamide formation incubated up to 3 hrs in presence of NADPH regenerating system by RP-HPLC-MS analysis; outline: as §1

Row | Compound | Drug metabolism [1] | Drug metabolism [2] | Drug metabolism [3] | Drug metabolism [4]
1 | NCCNC(=O)C(CN)(Cc1cc(Br)cc(Br)c1)Cc1cc(Br)cc(Br)c1 | Metabolite_Notdetected | Metabolite_Notdetected |  | 
2 | NCCNC(=O)C(CN)(Cc1ccc(F)c2ccccc12)Cc1ccc(F)c2ccccc12 |  |  | Metabolite_Detected | Metabolite_Detected

Source: ChEMBL document CHEMBL4311965, “Antimicrobial activity of amphipathic α,α-disubstituted β-amino amide derivatives against ESBL - CARBA producing multi-resistant bacteria; effect of halogenation, lipophilicity and cationic character” (Eur J Med Chem, 2019)
